Data from ChEMBL document CHEMBL3286209, “Synthesis and biological activities of novel pleuromutilin derivatives with a substituted thiadiazole moiety as potent drug-resistant bacteria inhibitors” (J Med Chem, 2014).
Converted amounts (≈) assume the structure as drawn.

How the values were obtained:
Assay type in all cases: functional
Escherichia coli [1] = experiment: Antibacterial activity against Escherichia coli after 48 hrs by agar dilution method
How it was run: (§1)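 Agar dilution per NCCLS on Mueller–Hinton agar; compound in DMSO/water, 2-fold serial dilutions in distilled water, 2 mL dilution mixed into 18 mL hot agar. Clinical isolates from blood slants, adjusted to about 10⁵−10⁶ cfu/mL in 0.90% saline; 10 μL spotted. Incubated 36.5 °C for 48 h; MIC = lowest concentration giving complete growth inhibition. Triplicate runs.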

Staphylococcus aureus [2] = experiment: Antibacterial activity against methicillin-resistant Staphylococcus aureus at 160 ug/ml after 24 hrs by Oxford cup assay; conditions: read-out: IZ
How it was run: (§2)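 Oxford cup diffusion using clinical isolates. Inocula are made in 0.9% saline to a McFarland standard and spread on nutrient agar. […] Inhibition zone diameter is measured after 24 h at 37 °C. Run in triplicate.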

Streptococcus agalactiae [3] = experiment: Antibacterial activity against Streptococcus agalactiae after 48 hrs by agar dilution method; how it was run: as §1
[4] = system: Staphylococcus epidermidis; experiment: Antibacterial activity against methicillin-resistant Staphylococcus epidermidis at 320 ug/ml after 24 hrs by Oxford cup assay; conditions: read-out: IZ; how it was run: as §2
Escherichia coli [5] = experiment: Antibacterial activity against Escherichia coli at 160 ug/ml after 24 hrs by Oxford cup assay; conditions: read-out: IZ
How it was run: (§3)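 Oxford cup diffusion: saline inoculum set by McFarland standard, spread on nutrient agar plates. […] Inhibition zone measured after 24 h at 37 °C; triplicate.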

Staphylococcus aureus [6] = experiment: Antibacterial activity against methicillin-resistant Staphylococcus aureus at 320 ug/ml after 24 hrs by Oxford cup assay; conditions: read-out: IZ; how it was run: as §2
Staphylococcus aureus [7] = experiment: Antibacterial activity against methicillin-resistant Staphylococcus aureus after 48 hrs by agar dilution method
How it was run: (§4)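 Agar dilution per NCCLS using clinical isolates. Compound DMSO/water solutions are 2-fold serially diluted in water, then mixed 1:10 into hot Mueller–Hinton agar. Inocula come from blood slants, adjusted to about 10⁵−10⁶ cfu/mL in 0.90% saline, and spotted at 10 μL. Plates incubated at 36.5 °C for 48 h. MIC is the lowest concentration giving complete growth inhibition. Run in triplicate at pH 7.40.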

[8] = system: Staphylococcus epidermidis; experiment: Antibacterial activity against methicillin-resistant Staphylococcus epidermidis at 160 ug/ml after 24 hrs by Oxford cup assay; conditions: read-out: IZ; how it was run: as §2
Streptococcus agalactiae [9] = experiment: Antibacterial activity against Streptococcus agalactiae at 320 ug/ml after 24 hrs by Oxford cup assay; conditions: read-out: IZ; how it was run: as §3
Escherichia coli [10] = experiment: Antibacterial activity against Escherichia coli at 320 ug/ml after 24 hrs by Oxford cup assay; conditions: read-out: IZ; how it was run: as §3
[11] = system: Staphylococcus epidermidis; experiment: Antibacterial activity against methicillin-resistant Staphylococcus epidermidis after 48 hrs by agar dilution method; how it was run: as §4
Streptococcus agalactiae [12] = experiment: Antibacterial activity against Streptococcus agalactiae at 160 ug/ml after 24 hrs by Oxford cup assay; conditions: read-out: IZ; how it was run: as §3

SMILES | MIC (Escherichia coli [1]) [µg/mL] | zone of inhibition at 160 µg/mL (Staphylococcus aureus [2]) [mm] | MIC (Streptococcus agalactiae [3]) [µg/mL] | zone of inhibition at 320 µg/mL [4] [mm] | zone of inhibition at 160 µg/mL (Escherichia coli [5]) [mm] | zone of inhibition at 320 µg/mL (Staphylococcus aureus [6]) [mm] | MIC (Staphylococcus aureus [7]) [µg/mL] | zone of inhibition at 160 µg/mL [8] [mm] | zone of inhibition at 320 µg/mL (Streptococcus agalactiae [9]) [mm] | zone of inhibition at 320 µg/mL (Escherichia coli [10]) [mm] | MIC [11] [µg/mL] | zone of inhibition at 160 µg/mL (Streptococcus agalactiae [12]) [mm]
C=C[C@]1(C)C[C@@H](OC(=O)CSc2nnc(NC(=O)c3ccc(OC)cc3)s2)[C@]2(C)[C@H](C)CC[C@]3(CCC(=O)[C@H]32)[C@@H](C)[C@@H]1O | 32 (≈ 51 µM) | 12.2 | 2 (≈ 3.19 µM) | 14.4 | 10.7 | 15.5 | 2 (≈ 3.19 µM) | 9.52 | 14.3 | 11.2 | 2 (≈ 3.19 µM) | 11.5
C=C[C@]1(C)C[C@@H](OC(=O)CSc2nnc(NC(=O)c3ccccc3N)s2)[C@]2(C)[C@H](C)CC[C@]3(CCC(=O)[C@H]32)[C@@H](C)[C@@H]1O | 16 (≈ 26.1 µM) | 12.9 | 4 (≈ 6.53 µM) | 15.2 | 10.1 | 15.5 | 4 (≈ 6.53 µM) | 12.2 | 13.8 | 11.3 | 2 (≈ 3.26 µM) | 12.4
C=C[C@]1(C)C[C@@H](OC(=O)CSc2nnc(NC(=O)c3cccc(N)c3)s2)[C@]2(C)[C@H](C)CC[C@]3(CCC(=O)[C@H]32)[C@@H](C)[C@@H]1O | 16 (≈ 26.1 µM) | 17.5 | 0.25 (≈ 0.408 µM) | 17.8 | 12.7 | 19.2 | 0.25 (≈ 0.408 µM) | 16.1 | 18.4 | 13.7 | 0.5 (≈ 0.816 µM) | 17.4
C=C[C@]1(C)C[C@@H](OC(=O)CSc2nnc(NC(=O)c3ccc(N)cc3)s2)[C@]2(C)[C@H](C)CC[C@]3(CCC(=O)[C@H]32)[C@@H](C)[C@@H]1O | 16 (≈ 26.1 µM) | 11.4 | 2 (≈ 3.26 µM) | 14.8 | 10.7 | 13.2 | 2 (≈ 3.26 µM) | 12.1 | 14 | 12.2 | 1 (≈ 1.63 µM) | 12.3
C=C[C@]1(C)C[C@@H](OC(=O)CSc2nnc(NC(=O)CN(C)C)s2)[C@]2(C)[C@H](C)CC[C@]3(CCC(=O)[C@H]32)[C@@H](C)[C@@H]1O | 32 (≈ 55.3 µM) | 15.4 | 2 (≈ 3.46 µM) | 16 | 10.1 | 17.6 | 1 (≈ 1.73 µM) | 14.3 | 14.5 | 12 | 2 (≈ 3.46 µM) | 11.5
C=C[C@]1(C)C[C@@H](OC(=O)CSc2nnc(NC(=O)CN(CC)CC)s2)[C@]2(C)[C@H](C)CC[C@]3(CCC(=O)[C@H]32)[C@@H](C)[C@@H]1O | 64 (≈ 105 µM) | 11 | 8 (≈ 13.2 µM) | 12.8 | 9.13 | 12.3 | 8 (≈ 13.2 µM) | 11.5 | 12.7 | 10.2 | 4 (≈ 6.59 µM) | 10.4
C=C[C@]1(C)C[C@@H](OC(=O)CSc2nnc(NC(=O)CN3CCCC3)s2)[C@]2(C)[C@H](C)CC[C@]3(CCC(=O)[C@H]32)[C@@H](C)[C@@H]1O | 32 (≈ 52.9 µM) | 13.1 | 2 (≈ 3.31 µM) | 12.8 | 9.86 | 13.2 | 4 (≈ 6.61 µM) | 10.5 | 13.8 | 11.1 | 4 (≈ 6.61 µM) | 12.8
C=C[C@]1(C)C[C@@H](OC(=O)CSc2nnc(NC(=O)CN3CCOCC3)s2)[C@]2(C)[C@H](C)CC[C@]3(CCC(=O)[C@H]32)[C@@H](C)[C@@H]1O | ≥ 64 | 13.4 | 4 (≈ 6.44 µM) | 10.8 | 0 | 15.4 | 1 (≈ 1.61 µM) | 0 | 13.2 | 11.9 | 8 (≈ 12.9 µM) | 10.9
C=C[C@]1(C)C[C@@H](OC(=O)CSc2nnc(NC(=O)CN3CCN(C)CC3)s2)[C@]2(C)[C@H](C)CC[C@]3(CCC(=O)[C@H]32)[C@@H](C)[C@@H]1O | 16 (≈ 25.2 µM) | 11 | 8 (≈ 12.6 µM) | 13.1 | 10.6 | 12 | 8 (≈ 12.6 µM) | 10.7 | 12.6 | 11.2 | 4 (≈ 6.31 µM) | 11.2
CC[C@]1(C)C[C@@H](OC(=O)CSc2nnc(N)[nH]2)[C@]2(C)[C@H](C)CC[C@]3(CCC(=O)[C@H]32)[C@@H](C)[C@@H]1O [AZAMULIN] | 4 (≈ 8.36 µM) | 16.5 | 0.125 (≈ 0.261 µM) | 17 | 16 | 18 | 0.5 (≈ 1.04 µM) | 15.4 | 18.9 | 17.2 | 0.5 (≈ 1.04 µM) | 17.2
C=C[C@]1(C)C[C@@H](OC(=O)CSCCN(CC)CC)[C@]2(C)[C@H](C)CC[C@]3(CCC(=O)[C@H]32)[C@@H](C)[C@@H]1O [TIAMULIN] | 16 (≈ 32.4 µM) | 16.9 | 0.5 (≈ 1.01 µM) | 15.6 | 13.6 | 17.2 | 0.5 (≈ 1.01 µM) | 13.9 | 16.1 | 15.8 | 2 (≈ 4.05 µM) | 14.6
